Experimental data taken from ChEMBL document CHEMBL5154713, “Illuminating a Dark Kinase: Structure-Guided Design, Synthesis, and Evaluation of a Potent Nek1 Inhibitor and Its Effects on the Embryonic Zebrafish Pronephros” (J Med Chem, 2022).
In brackets after ≈: the same amount, converted by molar mass.

Key:
[1] = target: T1, Serine/threonine-protein kinase Nek1 (Homo sapiens, UniProt Q96PY6); experiment: Inhibition of human recombinant NEK1 (1 to 505 residues) using ULight-p70 S6K peptide as substrate incubated for 30 mins by LANCE Ultra TR-FRET assay
T1 sequence (Q96PY6 whole entry): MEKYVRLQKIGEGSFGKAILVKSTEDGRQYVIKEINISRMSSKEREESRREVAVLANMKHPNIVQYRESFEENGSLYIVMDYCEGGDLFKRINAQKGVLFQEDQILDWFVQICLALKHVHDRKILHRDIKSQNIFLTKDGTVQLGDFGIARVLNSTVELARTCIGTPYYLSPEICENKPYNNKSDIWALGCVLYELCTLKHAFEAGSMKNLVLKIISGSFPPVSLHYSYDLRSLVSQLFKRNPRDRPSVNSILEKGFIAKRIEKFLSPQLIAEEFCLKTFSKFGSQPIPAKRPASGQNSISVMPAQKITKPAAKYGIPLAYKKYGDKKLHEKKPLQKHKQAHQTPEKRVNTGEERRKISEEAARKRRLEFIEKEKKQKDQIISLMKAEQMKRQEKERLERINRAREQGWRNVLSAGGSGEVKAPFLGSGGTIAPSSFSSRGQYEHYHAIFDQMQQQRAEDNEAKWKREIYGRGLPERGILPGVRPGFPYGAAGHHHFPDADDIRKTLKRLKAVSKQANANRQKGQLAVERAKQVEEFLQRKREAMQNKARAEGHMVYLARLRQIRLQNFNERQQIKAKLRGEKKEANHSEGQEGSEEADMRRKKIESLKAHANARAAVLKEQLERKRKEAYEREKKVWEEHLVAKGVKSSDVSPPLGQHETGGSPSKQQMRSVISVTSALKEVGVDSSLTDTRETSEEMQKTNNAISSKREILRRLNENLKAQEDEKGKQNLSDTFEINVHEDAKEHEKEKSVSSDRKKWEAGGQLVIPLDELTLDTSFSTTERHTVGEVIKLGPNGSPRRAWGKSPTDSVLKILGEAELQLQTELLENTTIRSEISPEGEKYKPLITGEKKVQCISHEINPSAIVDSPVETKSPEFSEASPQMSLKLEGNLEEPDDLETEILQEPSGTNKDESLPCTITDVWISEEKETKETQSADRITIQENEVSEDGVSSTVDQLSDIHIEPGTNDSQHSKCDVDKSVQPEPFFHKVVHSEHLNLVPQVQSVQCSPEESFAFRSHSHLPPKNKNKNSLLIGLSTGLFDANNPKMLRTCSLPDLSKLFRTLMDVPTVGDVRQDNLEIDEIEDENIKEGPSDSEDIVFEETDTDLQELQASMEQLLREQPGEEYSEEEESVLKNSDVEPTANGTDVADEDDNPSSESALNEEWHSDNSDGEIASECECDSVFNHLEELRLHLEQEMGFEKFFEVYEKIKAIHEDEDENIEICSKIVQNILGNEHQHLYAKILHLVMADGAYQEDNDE
Outline: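 Recombinant human Nek1 (1−505, 0.02 nM) in 50 mM HEPES pH 7.5, 1 mM EGTA, 10 mM MgCl2, 0.2 mM DTT, 0.01% Tween20, with 50 nM ULight-p70 S6K peptide and 60 μM ATP, 30 min at 22 °C. Stopped with EDTA plus Eu anti-phospho antibody, 1 h signal development. Ten half-log concentrations from 30 μM (10 μM for some) to 1 nM. Mean of two experiments.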

[2] = target: Serine/threonine-protein kinase pim-1 (Homo sapiens) (UniProt P11309); experiment: Inhibition of human full length recombinant Pim1 assessed as residual activity at 1 uM using KKRNRTLTV as substrate incubated for 40 mins in presence of [gamma 33P]-ATP by radiometric scintillation counting assay relative to control
Outline: (§1)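 Commercial radiometric panel of 50 kinases. Each recombinant human kinase was tested at a single compound concentration of 1 μM. ATP was set within 15 μM of the apparent Km for ATP for each kinase. Residual activity is relative to control and is the mean of two independent experiments.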

[3] = Permeability across apical to basolateral side in human Caco-2 cells assessed as drug recovery at pH 6.5 to 7.4 by HPLC-MS/MS analysis; type: ADME, cell-based; details: Caco-2, pH 6.5, read-out: Drug recovery
Outline: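 Commercial Caco-2 assay, apical-to-basolateral direction at pH 6.5/7.4. Permeability and percent recovery taken from HPLC-MS/MS peak area response. Propranolol, labetalol, colchicine and ranitidine run in parallel as references.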

Homo sapiens = organism: Homo sapiens; experiment: Inhibition of human full length recombinant CDK1/CyclinB assessed as residual activity at 1 uM using histone H1 as substrate incubated for 40 mins in presence of [gamma 33P]-ATP by radiometric scintillation counting assay relative to control; outline: as §1
[4] = target: Tyrosine-protein kinase SYK (Homo sapiens) (UniProt P43405); experiment: Inhibition of recombinant full-length human Syk at 1 uM assessed as residual activity at 1 uM using poly(Glu, Tyr) 4:1 as substrate measured after 40 mins in presence of [gamma33P]ATP by radiometric scintillation counting method relative to control; outline: as §1
[5] = Toxicity in wild-type Zebrafish embryos assessed as effect on ordinary heartbeat at 0.05 to 30 uM measured upto 120 hrs; set-up: species or system Danio rerio; details: in vivo, dose 0.05-30 µM
Outline: (§2)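 Wild-type embryos, 15 per group with intact chorions, dosed at 6 hpf with 0.05–30 μM final concentrations in E3, diluted from a DMSO stock. Survival checked every 24 h by heartbeat over 120 h, and phenotypes assessed visually. At least triplicate, 5 replicates at 30 μM.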

[6] = target: Serine/threonine-protein kinase Nek2 (Homo sapiens) (UniProt P51955); experiment: Inhibition of human full length recombinant NEK2 assessed as residual activity at 1 uM using poly(Glu, Tyr) 4:1 as substrate incubated for 40 mins in presence of [gamma 33P]-ATP by radiometric scintillation counting assay relative to control; outline: as §1
[7] = Toxicity in fluorescence-labelled Zebrafish pronephron assessed as increase in impaired renal clearance at 10 to 20 uM; set-up: species or system Danio rerio; details: in vivo, dose 10-20 µM
Outline: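 Wild-type embryos exposed from 6 hpf to E3/0.2% DMSO controls or 10 and 20 μM compound, in E3 with 75 μM PTU. At 48 h, 100 nM PT-Yellow for 20 min, washed, then returned to compound up to 96 h total. Anesthetized embryos imaged in agarose molds by widefield microscopy, 33 Z-slices. Tubule fluorescence and area quantified from summed deconvolved projections. n = 3–5.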

[8] = target: Serine/threonine-protein kinase mTOR (Homo sapiens) (UniProt P42345); experiment: Inhibition of human full length recombinant MTOR assessed as residual activity at 1 uM incubated for 40 mins in presence of [gamma 33P]-ATP by radiometric scintillation counting assay relative to control; outline: as §1
[9] = Solubility of the compound in E3 medium with DMSO incubated for 24 hrs by DAD-HPLC based shake flask method; type: physicochemical
Outline: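 Shake-flask solubility: saturated solution in E3-medium shaken 24 h at 25 °C, then HPLC-DAD at 280 nm. Concentration read by interpolation from a calibration series of 1–100 μM standards in acetonitrile, prepared from a 10 mM DMSO stock. Triplicate.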

[10] = Toxicity in wild-type Zebrafish embryos assessed as effect on normal eye development at 0.05 to 30 uM measured upto 120 hrs; set-up: species or system Danio rerio; details: in vivo, dose 0.05-30 µM; outline: as §2

Chain of Serine/threonine-protein kinase pim-1 (Homo sapiens) (P11309 whole entry, looked up): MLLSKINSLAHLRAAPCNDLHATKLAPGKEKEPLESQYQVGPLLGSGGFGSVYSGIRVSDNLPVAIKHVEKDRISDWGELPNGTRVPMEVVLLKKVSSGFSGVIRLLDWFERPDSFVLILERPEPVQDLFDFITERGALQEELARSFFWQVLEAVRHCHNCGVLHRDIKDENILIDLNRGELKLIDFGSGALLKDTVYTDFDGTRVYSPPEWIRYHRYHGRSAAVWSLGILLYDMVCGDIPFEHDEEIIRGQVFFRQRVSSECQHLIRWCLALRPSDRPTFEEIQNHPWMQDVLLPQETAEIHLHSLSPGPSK
Chain of Serine/threonine-protein kinase Nek2 (Homo sapiens) (P51955 whole entry): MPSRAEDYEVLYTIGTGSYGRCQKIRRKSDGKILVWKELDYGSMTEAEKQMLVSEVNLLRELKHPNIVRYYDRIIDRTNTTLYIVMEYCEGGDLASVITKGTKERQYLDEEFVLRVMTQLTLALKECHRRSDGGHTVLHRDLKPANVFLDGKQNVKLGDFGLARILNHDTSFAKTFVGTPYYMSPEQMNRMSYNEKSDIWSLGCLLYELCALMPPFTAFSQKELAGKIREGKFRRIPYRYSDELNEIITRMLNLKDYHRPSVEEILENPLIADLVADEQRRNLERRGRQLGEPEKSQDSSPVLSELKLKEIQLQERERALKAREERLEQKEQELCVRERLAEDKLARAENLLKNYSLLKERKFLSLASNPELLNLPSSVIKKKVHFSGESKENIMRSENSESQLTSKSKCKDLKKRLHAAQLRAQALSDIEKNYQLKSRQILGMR

O=S(=O)(N[C@@H](CO)Cc1c[nH]c2ccccc12)c1ccc(-c2ccnc3[nH]ccc23)cc1
IC50 [1]: 330 nM | Activity [2]: > 75% | recovery [3]: 45% | Activity (Homo sapiens): > 75% | Activity [4]: > 75% | Activity [5]: Non-Toxic | Activity [6]: > 75% | Activity [7]: Toxic | Activity [8]: > 75% | solubility at 24 h [9]: 13.9 µg/mL (≈ 31.1 µM) | Activity [10]: Non-Toxic
